Assay outcomes (PubChem BioAssay)
FXIIa inh 1536 – blocks human coagulation factor XIIa protease activity; 220,000 tested, 0.3% active; P00748; AID 800; inhibition, % at 5 µM; purified FXIIa, Boc-QGR-AMC fluorogenic substrate, 2 h; in the data active means inhibition above about 40%;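 further: 0% = enzyme with no compound and 100% = blank without enzyme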
hK5 inh – inhibitors of human kallikrein 5; 210,000 tested, 0.59% active; AID 873; recombinant hK5, fluorogenic AMC substrate cleavage; inhibition, % at 5 µM;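 active means inhibition of 40% or more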;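 further: 0% = enzyme controls without compound and 100% = no-enzyme blanks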
m-calpain inh – blocks pig calpain II enzyme activity; inhibition, % at 16 µM; AID 1236; 220,000 tested, 0.37% active; purified calpain II, fluorogenic peptide substrate, 30 min;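 active means inhibition above about 50%, limit read from the data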
Thrombin inh – thrombin (human) inhibition; 220,000 tested, 0.26% active; P00734; inhibition, % at 5 µM; alpha-thrombin, Boc-VPR-AMC fluorogenic substrate cleavage;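 active means inhibition at or above 40%; inactive means inhibition below 40%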;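 further: 0% = enzyme with no compound and 100% = wells without enzyme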
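System: human alpha-thrombin protein; Compound dosing: one concentration per compound, 5 µM, with 0.2% DMSO; Timing: reaction at room temperature; Technique: AMC fluorescence, 355/460 nm; Controls: enzyme without compound as high, wells lacking enzyme as low.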
Furin inh – inhibitors of human furin | P09958 | purified furin, fluorogenic substrate cleavage | inhibition, % at 20 µM or 30 µM | 220,000 tested, 0.061% active | AID 463115; in the data active means inhibition above about 25%
FXIa inh 1536 – factor XIa (human) inhibition; P03951; purified FXIa, Boc-Glu-Ala-Arg-AMC fluorogenic substrate; inhibition, % at 5 µM; 220,000 tested, 0.14% active; AID 798;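 active means inhibition of at least 40%; inactive means inhibition below 40%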;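 further: fluorescence of freed AMC excited at 355 nm; 0% = enzyme without compound and 100% = no enzyme blank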
Target sequence (P03951 19-387 limits assumed): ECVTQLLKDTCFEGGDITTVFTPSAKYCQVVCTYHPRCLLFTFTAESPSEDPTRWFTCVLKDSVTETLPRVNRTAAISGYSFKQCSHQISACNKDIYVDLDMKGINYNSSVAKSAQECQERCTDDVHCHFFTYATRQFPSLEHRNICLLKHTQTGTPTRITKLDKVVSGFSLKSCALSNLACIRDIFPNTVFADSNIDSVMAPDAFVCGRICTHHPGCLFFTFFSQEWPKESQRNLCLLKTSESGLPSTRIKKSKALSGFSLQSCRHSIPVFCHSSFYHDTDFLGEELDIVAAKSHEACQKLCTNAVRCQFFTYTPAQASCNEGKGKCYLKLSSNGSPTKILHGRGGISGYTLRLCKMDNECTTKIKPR
Target sequence (P03951 388-625 limits assumed): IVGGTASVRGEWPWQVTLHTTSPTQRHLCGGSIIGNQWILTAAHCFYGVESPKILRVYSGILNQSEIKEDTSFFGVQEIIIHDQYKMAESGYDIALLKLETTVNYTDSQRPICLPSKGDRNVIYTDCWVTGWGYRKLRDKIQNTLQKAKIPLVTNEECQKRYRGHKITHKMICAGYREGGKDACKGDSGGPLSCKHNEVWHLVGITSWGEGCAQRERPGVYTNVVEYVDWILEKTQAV
Numbers without * were called inactive; . = no result shown. Shown are actives, neighbours in structure and some others; about 1.4% of the full set was active somewhere.

SMILES	FXIIa inh 1536	hK5 inh	m-calpain inh	Thrombin inh	Furin inh	FXIa inh 1536
Cc1ccc(C(=O)N2CCC3(CC2)Oc2ccc(F)cc2C(=O)C32CC(c3ccccc3)=NO2)s1 (stereo not given)	12	3	-70	2	-29	5
O=C(Cn1cc2c(n1)CCCC2)NCc1ccccn1	16	45*	5	18	-21	12
CCc1nc2oc3cc(OC)ccc3c(=O)c2c(=O)n1Cc1ccccc1	27	48*	-2	25	-19	7
COc1cccc(Nc2nc3ccccc3n3cnnc23)c1	17	64*	-17	2	-4	2
COc1cc(OC)cc(C(=O)N[C@H](C(=O)Nc2cccc(S(=O)(=O)N3CCCC3)c2)C(C)C)c1	9	14	10	0	-8	2
COc1ccc(OC)c(Cc2nnc(CCC(=O)N3CCCCCC3)o2)c1	5	-3	-1	10	-18	-6
CC(=O)O/N=C1\C(=O)N(Cc2ccc(C)cc2)c2ccccc21	10	-6	58*	12	-4	0
COc1ccc(C(=O)N/N=C/c2ccc(OC(=O)c3ccccc3)cc2)cc1	1	-5	7	-1	-7	-3
O=C(CSc1nc2[nH]ncc2c(=O)[nH]1)N1CCCC1	8	-5	-2	-15	-17	4
O=P(CCCCCCCCCP(=O)(c1ccccc1)c1ccccc1)(c1ccccc1)c1ccccc1	-1	-27	57*	-9	-4	-3
CC(=O)Nc1ccc(S(=O)(=O)Nc2cccc3[nH]ncc23)cc1	9	4	51*	-5	-25	-3
NNC(=O)c1n[nH]c(=O)c2ccccc12	4	-3	-10	-7	-19	-4
CCOc1ccccc1Cn1c(=O)sc2ccccc21	3	-4	51*	-2	-21	-3
COC(=O)c1cnn(-c2ccccc2)c1-n1cccc1C=O	3	0	-6	-7	-26	-2
O=C(NN1C(=O)c2ccccc2NC1c1ccco1)c1ccc(Br)cc1 (stereo not given)	7	-23	-35	4	-27	-3
Cc1cc(N=CC2=C(O)CC(C)(C)CC2=O)no1	-1	3	-9	0	46*	-2
O=c1cc(-c2ccccc2)nc2c(-c3ccccc3)c(C(F)(F)F)[nH]n12	-22	-12	-7	-4	-33	-9
CCC(C)(C)NC(=O)/C=C/c1ccc(OC)c(S(=O)(=O)N2CCOCC2)c1	24	43*	20	18	0	12
CCC(C(=O)OCC(=O)Nc1ccc(C(N)=O)cc1)c1ccccc1 (stereo not given)	13	3	-15	4	-4	1
O=C(c1cc2cc([N+](=O)[O-])ccc2s1)N1CCCCC1	3	-11	55*	4	-8	-6
c1ccc(-c2n[nH]c3c2CCC3)cc1	20	51*	13	12	-16	8
Clc1ccc(Cn2ncc3c(N4CCCC4)ncnc32)cc1	8	44*	18	9	-7	1
CCC(=O)N1CCc2cc(Br)cc(S(=O)(=O)N(C)c3ccc(OC)cc3OC)c21	6	-13	22	3	-14	-1
COCCCN1C(=O)/C(=C/c2ccc(CNS(=O)(=O)c3ccccc3)o2)C(C(=O)OC)=C1C	.	7	-51	1	-25	3
CC(C)=CC1C(C(=O)Nc2ccc(Br)cn2)C1(C)C (stereo not given)	3	-7	53*	13	-30	-7
SMILES	FXIIa inh 1536	hK5 inh	m-calpain inh	Thrombin inh	Furin inh	FXIa inh 1536
CCNc1nc(NCC)nc(Oc2ccc(C(=O)OC)cc2)n1	5	-1	5	-3	-23	-3
Cc1cc(NC(=O)CSc2nc3sc4c(c3c(=O)n2C)CCCC4)no1	-5	5	52*	-8	-23	-2
Brc1ccc(CSc2nnc(Cc3c[nH]c4ccccc34)o2)cc1	-1	-19	70*	-7	-10	-7
CCOC(=O)C(CC)Sc1nnc(COc2ccc(C)cc2)n1-c1ccccc1 (stereo not given)	17	-12	-1	-2	28*	7
CN(C)C(=O)C(=O)c1c(-c2ccccc2)cc2ccccn12	-7	-18	54*	10	-24	-16
O=C(N/N=C/c1ccc(N2CCOCC2)cc1)C1COc2ccccc2O1 (stereo not given)	3	-1	-281	-3	-22	2
